Measured values as given in PubChem BioAssay.
Active and inactive are the calls of the source.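 Rule for the calls, unless noted: active = viability at or below 10% of carrier control in both of two separate runs; inconclusive = viability at or below 10% in only one of the two runs; inactive = the rest.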

Columns and labels:
[1] = Her2 expression decrease, cell viability multiplex – SKBR3 breast tumor cells, AlphaScreen, ATP viability, primary screen (AID 461;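 active = Her2 level under about 52% in both replicate screens, with viability over 70% of control, limit read from the data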;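 for Her2 level: lower value means less Her2 protein in the cells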;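 for viability: percent of carrier control wells set as 100% viability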); conditions: SKBR3 Her2 protein level, 18-24 h, measured here: SKBR3 viability, ATP luminescence, at 10 µM
[2] = molecular target: Receptor tyrosine-protein kinase erbB-2 (Homo sapiens) (UniProt P04626); assay: as above; conditions: 18-24 h, at 10 µM, stronger effect = lower value
Sequence of Receptor tyrosine-protein kinase erbB-2 (Homo sapiens) (P04626 whole entry, looked up): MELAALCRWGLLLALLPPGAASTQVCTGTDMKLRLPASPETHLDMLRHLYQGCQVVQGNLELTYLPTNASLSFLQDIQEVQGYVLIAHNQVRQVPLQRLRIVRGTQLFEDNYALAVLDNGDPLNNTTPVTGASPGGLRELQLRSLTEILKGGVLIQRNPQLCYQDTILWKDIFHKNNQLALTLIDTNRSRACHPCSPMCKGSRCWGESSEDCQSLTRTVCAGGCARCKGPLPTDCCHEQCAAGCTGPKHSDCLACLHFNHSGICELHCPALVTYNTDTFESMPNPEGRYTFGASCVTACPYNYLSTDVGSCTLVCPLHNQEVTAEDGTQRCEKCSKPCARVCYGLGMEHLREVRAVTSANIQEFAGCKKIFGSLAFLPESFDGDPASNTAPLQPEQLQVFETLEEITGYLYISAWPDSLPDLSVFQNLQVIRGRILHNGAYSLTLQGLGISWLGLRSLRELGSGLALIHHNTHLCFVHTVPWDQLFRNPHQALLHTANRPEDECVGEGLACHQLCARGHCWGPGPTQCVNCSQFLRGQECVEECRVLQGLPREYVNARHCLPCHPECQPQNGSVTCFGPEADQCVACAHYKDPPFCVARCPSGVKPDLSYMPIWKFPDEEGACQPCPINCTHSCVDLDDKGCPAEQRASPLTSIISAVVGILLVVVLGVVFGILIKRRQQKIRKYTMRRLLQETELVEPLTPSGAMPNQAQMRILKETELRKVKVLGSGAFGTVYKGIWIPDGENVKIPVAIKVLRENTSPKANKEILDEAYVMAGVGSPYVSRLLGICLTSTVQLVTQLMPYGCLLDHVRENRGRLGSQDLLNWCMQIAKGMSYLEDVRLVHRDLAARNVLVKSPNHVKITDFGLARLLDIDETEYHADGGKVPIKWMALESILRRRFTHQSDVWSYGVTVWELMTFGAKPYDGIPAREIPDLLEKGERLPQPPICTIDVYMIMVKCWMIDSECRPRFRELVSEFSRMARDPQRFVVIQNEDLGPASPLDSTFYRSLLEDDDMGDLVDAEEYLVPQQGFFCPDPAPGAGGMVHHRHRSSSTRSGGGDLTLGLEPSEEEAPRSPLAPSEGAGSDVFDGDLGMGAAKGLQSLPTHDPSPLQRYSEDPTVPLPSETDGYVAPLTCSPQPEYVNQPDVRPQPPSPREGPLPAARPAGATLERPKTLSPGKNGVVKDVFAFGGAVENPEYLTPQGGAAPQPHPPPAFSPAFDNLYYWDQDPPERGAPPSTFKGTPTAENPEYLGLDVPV

[3] = reduced viability of SK-BR-3 breast cancer cells – cell-based, 24 h, human, pilot screen (AID 572); conditions: SK-BR-3 viability, CellTiter-Glo luminescence, at 10 µM, stronger effect = lower value;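 note: compound exposure lasted between 18 and 24 h rather than exactly 24 h; 100% = carrier-treated control wells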
[4] = HUVEC growth inhibition – cell-based, human, primary screen (AID 575;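 active = viability at or below 30% in both replicate assays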;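 note: 100% = median of untreated cell wells with 0.1% DMSO on each plate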); conditions: HUVEC proliferation, CellTiter-Glo luminescence, 72 h; at 10 µM; stronger effect = lower value
Procedure, shortened: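 Timing: 72 h treatment at 37 °C; material: HUVEC primary cells; technique: CellTiter-Glo luminescence measuring cellular ATP; controls: vehicle and MePR control wells; measure: percent of median DMSO-control luminescence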

[5] = H69AR cell proliferation blockers – human, duplicate replicates, primary screen (AID 580;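 active = viability at or under a set limit in both replicates, limit being median viability minus 3 SD, cut at about 48% in these data, passing the limit was not always enough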;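 note: 100% = mean luminescence of untreated wells and 0% = no signal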); conditions: H69AR lung tumor cells viability, ATP luminescence, 72 h; at 10 µM; stronger effect = lower value
[6] = MRP1 drug-resistance reversers in H69AR cells – cell-based, doxorubicin co-treatment, pilot screen (AID 601;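 active = viability loss from added drug above about 55%, and viability with drug at most 40%, in both replicates, limit read from the data, passing the limit was not always enough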); conditions: CellTiter-Glo, 72 h, at 10 µM; for differential viability (reversal): stronger effect = higher value
[7] = yeast transport mutant growth inhibition pilot in 384-well plates, post-Golgi transport modulator project (AID 636; in the data active = inhibition above about 31%); conditions: absorbance 615 nm, about 18 h, stronger effect = higher value
[8] = growth suppression of yeast trafficking mutant, preliminary HTS, modulators of trafficking downstream of Golgi apparatus project, 1536-format plate, OD 615 nm (AID 637; in the data active = inhibition above about 30%); conditions: yeast transport mutant growth, absorbance 615 nm, 18 h; stronger effect = higher value
[9] = H69AR cells + 2 uM doxorubicin, measured here: viability with 2 uM doxorubicin, stronger effect = lower value
[10] = H69AR cells, compound alone cytotoxicity

SMILES | viability [1] | Her2 level [2] | viability [3] | viability [4] | viability [5] | differential viability (reversal) ([6]; H69AR cells + 2 uM doxorubicin) | viability [6, 9] | viability [6, 10] | inhibition [7] | inhibition [8]
CCOC(=O)c1ccc(NS(=O)C23CC4CC(CC(C4)C2)C3)cc1 (stereo not given) | 95.5% | 82% (inactive) | 95.5% (inactive) | 74% (inactive) | 87.6% (inactive) | -4.57% (inactive) | 92.2% | 87.6% | -7.57% (inactive) | 3.28% (inactive)
O=C(Nc1ccc(SC(F)F)cc1)c1ccc2nccnc2c1 | 91.5% | 77.5% (inactive) | 91.5% (inactive) | 67% (inactive) | 92.1% (inactive) | 2.67% (inactive) | 89.4% | 92.1% | -2.53% (inactive) | -2.54% (inactive)
Cn1c(NCc2cccc(Br)c2)nc2ccccc21 | 87% | 86.5% (inactive) | 87% (inactive) | 83.7% (inactive) | 81.1% (inactive) | 7.16% (inactive) | 73.9% | 81.1% | -4.27% (inactive) | -3.87% (inactive)
CCOC(=O)c1ccc(Oc2nc(NC)nc(OC)n2)cc1 | 100% | 108% (inactive) | 100% (inactive) | 103% (inactive) | 104% (inactive) | 5.53% (inactive) | 98.8% | 104% | -1.35% (inactive) | -6.67% (inactive)
COc1ccc2cc(CN(CCO)C(=O)c3ccc(Br)cc3)c(=O)[nH]c2c1 | 98% | 81.5% (inactive) | 98% (inactive) | 90.2% (inactive) | 110% (inactive) | 19.2% (inactive) | 90.3% | 110% | -4.93% (inactive) | 5.41% (inactive)
Cc1cc2oc(C(=O)NC3CCS(=O)(=O)C3)c(C)c2cc1C (stereo not given) | 99.5% | 98% (inactive) | 99.5% (inactive) | 97.7% (inactive) | 93.7% (inactive) | 22.6% (inactive) | 71% | 93.7% | 1.45% (inactive) | 1.48% (inactive)
COC(=O)Cn1c(C)nc2c(sc3nc(C)cc(C)c32)c1=O | 110% | 113% (inactive) | 110% (inactive) | 105% (inactive) | 97.6% (inactive) | 7.48% (inactive) | 90.1% | 97.6% | -4.61% (inactive) | 2.79% (inactive)
CCCNC(=O)C1=C(C)C(=O)OC12CCC(C)CC2 (stereo not given) | 94.5% | 102% (inactive) | 94.5% (inactive) | 87.2% (inactive) | 95.3% (inactive) | 5.14% (inactive) | 90.2% | 95.3% | 2.27% (inactive) | 3.61% (inactive)
CCOc1ccccc1C1CC(=O)Nc2cc3c(cc21)OCO3 (stereo not given) | 110% | 83.5% (inactive) | 110% (inactive) | 31% (inactive) | 23.7% (active) | -37.2% (inactive) | 60.9% | 23.7% | -4.61% (inactive) | 8.17% (inactive)
CN(C)Cc1cn(CCC(=O)O)c2ccccc12 | 96% | 106% (inactive) | 96% (inactive) | 88.5% (inactive) | 101% (inactive) | 2.96% (inactive) | 98.2% | 101% | -1.22% (inactive) | -1.8% (inactive)
Cc1nc(N2CCN(c3ncccn3)CC2)c2oc3ccccc3c2n1 | 85% | 106% (inactive) | 85% (inactive) | 83.9% (inactive) | 99.4% (inactive) | -11.8% (inactive) | 111% | 99.4% | -5.47% (inactive) | -2.06% (inactive)
O=C(COc1ccc2c(c1)OCO2)NC12CC3CC(CC(C3)C1)C2 | 89.5% | 93% (inactive) | 89.5% (inactive) | 75.2% (inactive) | 80.8% (inactive) | -5.25% (inactive) | 86% | 80.8% | -5.07% (inactive) | -6.07% (inactive)
CCn1c(SCC(=O)c2ccc(Cl)cc2)nnc1-c1ccoc1C | 118% | 104% (inactive) | 118% (inactive) | 98.2% (inactive) | 93.6% (inactive) | 4% (inactive) | 89.6% | 93.6% | -2.84% (inactive) | -0.98% (inactive)
CC1CCCN(c2ccc(C(=O)NCc3cccs3)cn2)C1 (stereo not given) | 98.5% | 89.5% (inactive) | 98.5% (inactive) | 96.1% (inactive) | 82.8% (inactive) | 4.85% (inactive) | 77.9% | 82.8% | -0.91% (inactive) | -2.86% (inactive)
CCOC(=O)C1CCN(C(=O)Nc2ccc3snnc3c2)CC1 | 96.5% | 88.5% (inactive) | 96.5% (inactive) | 92.2% (inactive) | 94.9% (inactive) | 5.87% (inactive) | 89% | 94.9% | -6.08% (inactive) | -0.67% (inactive)
Cc1cc(NCCN2CCOCC2)n2nc(C)c(-c3ccccc3)c2n1 | 102% | 87% (inactive) | 102% (inactive) | 91.1% (inactive) | 96.4% (inactive) | 12.8% (inactive) | 83.6% | 96.4% | -0.52% (inactive) | -3.33% (inactive)
COc1ccc(-c2nnn(CCc3nn[nH]n3)n2)cc1OC | 119% | 98.5% (inactive) | 119% (inactive) | 96.9% (inactive) | 95.5% (inactive) | -3.76% (inactive) | 99.2% | 95.5% | -3.6% (inactive) | 9.18% (inactive)
CCCCc1ccc(NC(=O)COCC)cc1 | 110% | 94% (inactive) | 110% (inactive) | 92.1% (inactive) | 93.1% (inactive) | 7.21% (inactive) | 85.9% | 93.1% | -2.63% (inactive) | 5.08% (inactive)
O=C(CSc1ncnc2ccccc12)N1CCN(c2ccccc2)CC1 | 102% | 92.5% (inactive) | 102% (inactive) | 94.1% (inactive) | 82.7% (inactive) | 4.57% (inactive) | 78.1% | 82.7% | -1.05% (inactive) | -8.73% (inactive)
CCOC(=O)NC(=O)CSc1nnnn1-c1ccc(Cl)cc1 | 86.5% | 94% (inactive) | 86.5% (inactive) | 104% (inactive) | 106% (inactive) | 20.4% (inactive) | 85.7% | 106% | -5.2% (inactive) | 0.48% (inactive)
CC1CN(CC(O)COc2ccc(C(C)C)cc2)CC(C)O1 (stereo not given) | 93% | 94.5% (inactive) | 93% (inactive) | 94.9% (inactive) | 76.2% (inactive) | 3.78% (inactive) | 72.4% | 76.2% | 18.6% (inactive) | 6% (inactive)
O=C(CN(Cc1ccco1)C(=O)c1cc(=O)[nH]c2ccccc12)Nc1ccccc1Br | 97% | 79.5% (inactive) | 97% (inactive) | 98.2% (inactive) | 83.1% (inactive) | 9.09% (inactive) | 74% | 83.1% | -4.4% (inactive) | -0.33% (inactive)
Cc1ccnc(NS(=O)(=O)c2ccc(NC(=O)Cc3cccs3)cc2)n1 | 94.5% | 111% (inactive) | 94.5% (inactive) | 87.6% (inactive) | 100% (inactive) | 8.61% (inactive) | 91.9% | 100% | 2.84% (inactive) | -2.79% (inactive)
CCN(CC)S(=O)(=O)c1ccc2oc(C(=O)O)c(C)c2c1 | 108% | 100% (inactive) | 108% (inactive) | 102% (inactive) | 103% (inactive) | 10.4% (inactive) | 92.2% | 103% | -0.4% (inactive) | 4.43% (inactive)
CCN(CC)C(=O)C1=C(C)NC(=O)NC1c1c(F)cccc1Cl (stereo not given) | 108% | 108% (inactive) | 108% (inactive) | 96.8% (inactive) | 101% (inactive) | 13.7% (inactive) | 87.2% | 101% | -3.82% (inactive) | 4.92% (inactive)
CCn1c(SCC(=O)Nc2cc(C)on2)nc2sc3c(c2c1=O)CCCC3 | 91% | 76.5% (inactive) | 91% (inactive) | 84.5% (inactive) | 12.6% (active) | 2.02% (inactive) | 10.6% | 12.6% | -4.93% (inactive) | 7.78% (inactive)
COc1ccc(CCn2c(N)c(C#N)c3nc4ccccc4nc32)cc1OC | 64% | 82.5% (inactive) | 64% (inactive) | 94.3% (inactive) | 90.4% (inactive) | 0.84% (inactive) | 89.6% | 90.4% | -1.45% (inactive) | 7.87% (inactive)
COc1cccc(-n2c(CNc3ccc(F)cc3)nnc2SCC(N)=O)c1 | 115% | 82.5% (inactive) | 115% (inactive) | 101% (inactive) | 90.4% (inactive) | 8.77% (inactive) | 81.6% | 90.4% | -4.67% (inactive) | 0.97% (inactive)
Cc1ccccc1OCc1nnc(SCC(=O)NCc2ccccc2)n1C | 96% | 84.5% (inactive) | 96% (inactive) | 88.4% (inactive) | 104% (inactive) | 8.75% (inactive) | 95.2% | 104% | -4.66% (inactive) | -3.02% (inactive)
